Screens deposited in PubChem by several laboratories.
In the library only some 0.49% were active in any assay of this set; here they are far more common.
ABCG2 inh – inhibitors of human ABCG2 transporter, ABCB1 counter-screen; inhibition, % at 6.6 µM; AID 1325; IgMXP3 cells, JC-1 efflux, flow cytometry; actives 0.1% (n = 190,000); Q9UNQ0;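 active = inhibition above 80%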;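 note: 0% = DMSO and 100% = nicardipine control wells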
Target sequence (Q9UNQ0 whole entry, looked up): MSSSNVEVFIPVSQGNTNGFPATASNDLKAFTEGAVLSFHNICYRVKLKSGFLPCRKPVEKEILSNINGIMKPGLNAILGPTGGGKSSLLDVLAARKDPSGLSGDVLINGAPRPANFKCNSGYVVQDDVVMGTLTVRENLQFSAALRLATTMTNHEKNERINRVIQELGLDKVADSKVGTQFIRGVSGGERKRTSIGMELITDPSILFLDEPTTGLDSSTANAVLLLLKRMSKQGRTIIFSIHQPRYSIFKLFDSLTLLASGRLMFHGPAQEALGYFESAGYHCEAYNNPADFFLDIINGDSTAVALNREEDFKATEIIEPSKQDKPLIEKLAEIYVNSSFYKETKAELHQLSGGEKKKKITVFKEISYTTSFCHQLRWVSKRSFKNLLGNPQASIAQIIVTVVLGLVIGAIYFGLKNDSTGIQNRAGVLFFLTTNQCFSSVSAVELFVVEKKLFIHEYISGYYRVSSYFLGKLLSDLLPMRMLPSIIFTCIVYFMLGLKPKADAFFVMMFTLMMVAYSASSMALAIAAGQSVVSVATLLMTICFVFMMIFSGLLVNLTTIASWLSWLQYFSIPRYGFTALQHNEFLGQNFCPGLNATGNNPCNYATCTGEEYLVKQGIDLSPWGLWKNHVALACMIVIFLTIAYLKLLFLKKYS
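Times: 10 min at 25 °C | Test system: Two drug-resistant human cell lines, ABCG2 and ABCB1 | Quantity: 3 million cells/mL final, two lines in 1:1 ratio | Signal: Flow cytometry, 530 nm JC-1 signal | Dosing: Compound at 6.6 µM | Controls: Nicardipine and DMSO wells | Reagent: JC-1 as fluorescent efflux pump substrate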
ABCB1 inh – inhibitors of human ABCB1 transporter, ABCG2 counter-screen; P08183; CCRF-Adr cells, JC-1 efflux, flow cytometry; inhibition, % at 6.6 µM; actives 0.067% (n = 190,000); AID 1326; in the data active = inhibition above about 40%;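 note: 0% = vehicle and 100% = reference inhibitor; higher value means more JC-1 retained so stronger ABCB1 efflux block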
HSV replic up – HSV replication enhancement. HSV replication augmentation in cells, fold increase. maximum fold increase. actives 0.005% (n = 220,000); in the data active = maximum fold increase above about 1.5; tested in PC3 cells
Efa HMGR inh – E. faecalis class II HMG-CoA reductase inhibition; purified E. faecalis HMGR, NADPH absorbance 340 nm kinetic; actives 0.41% (n = 190,000); inhibition, % at 10 µM;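 active = inhibition above a set limit, the median over all tested compounds plus 3 SD, cut at about 9.5% in these data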;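 note: enzyme runs in reverse so mevalonate oxidation gives rising NADPH absorbance; 0% = complete reaction with DMSO and 100% = background rate lacking mevalonate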
* hit, by the source's call; i = inactive; ? = inconclusive; . = no result given; ! = not active in a repeat.

SMILES	ABCG2 inh	ABCB1 inh	HSV replic up	Efa HMGR inh
CC(=O)C1=C(O)C(=O)N(C)C1c1ccccc1F (centres undefined)	-2.9	-0.5	i	15.5*
c1ccc2cc3[nH]c(CN4CCOCC4)nc3cc2c1	0.4	-0.1	i	10.2*
CCN(C(=S)Nc1ccc(Oc2ccccc2)cc1)c1ccccc1	2.1	0.3	i	-11.3
O=C1CCC([N+](=O)[O-])C(c2ccc(Cl)cc2Cl)N1 (centres undefined)	4.3	0.7	i	-2.2
CC(C)c1ccc(C2NC(=O)CCC2[N+](=O)[O-])cc1 (centres undefined)	0.6	0.4	i	10.1*
Cc1ccsc1/C=C1/NC(=O)N(Cc2ccc(F)cc2)C1=O	-1.1	0.2	i	15.0*
O=C(Nn1cc(C(=O)Nc2ccc(F)cc2F)c2ccccc2c1=O)c1cnccn1	0.1	0.1	i	3.1
COc1ccc(C(=O)c2ccc(Cl)c([N+](=O)[O-])c2)cc1	25.0	1.1	i	-7.4
COc1ccc(NC(=O)Nc2ccc(F)cc2F)cc1	15.2	0.4	i	-1.1
S=C(NCc1ccc2[nH]c3c(c2c1)CCCC3)Nc1ccccc1	12.1	1.0	i	9.8*
CC(=NCCN1CCN(C(C)=C2C(=O)c3ccccc3C2=O)CC1)C1=C(O)CC(C)(C)CC1=O	-3.4	-1.5	i	3.8
CCOC(=O)c1cnc2c(c(C)nn2C)c1Oc1cc(Cl)cc(Cl)c1	.	.	i	.
Cc1c(NS(=O)(=O)c2ccc(Br)s2)c(=O)n(-c2ccccc2)n1C	0.7	0.1	i	10.4*
O=[N+]([O-])/C(=C\Nc1ccccc1Cl)S(=O)(=O)c1ccccc1	-1.0	-0.4	i	17.6*
COc1ccccc1NC(=S)N1CCC(C(=O)c2ccc(F)cc2)CC1	2.2	0.6	i	1.8
C/C(O)=C/c1nc2ccccc2[nH]c1=O	0.0	0.0	i	1.3
CCOC(=O)Cc1csc(NS(=O)(=O)c2ccc(OC)cc2)n1	0.4	0.2	i	2.9
O=C(CSc1nnc(-c2ccco2)o1)c1ccc[nH]1	1.5	0.2	i	-2.9
COc1ccc(C2Nc3ccccc3C(=O)N2NS(=O)(=O)c2ccc(C)cc2)cc1 (centres undefined)	1.9	0.5	i	12.8*
COc1ccc(S(=O)(=O)N2CC=C(C(=O)Nc3ccc(NC(C)=O)cc3)CC2)cc1	0.1	0.2	i	21.7*
COc1cc(/C=C2\SC(=Nc3ccccc3)N(CCc3c[nH]c4ccccc34)C2=O)ccc1OC(C)C(=O)O (centres undefined)	-2.3	-0.4	i	1.5
CC(=O)C1=C(O)C(=O)N(CO)C1c1ccccc1F (centres undefined)	-0.4	0.0	i	-1.3
COC(=O)CN1C(=S)N(Cc2ccccc2)C(=O)C1CC(=O)Nc1ccc(OC)cc1 (centres undefined)	-7.2	-0.5	i	-3.8
c1ccc(-c2cnn3c(-c4ccccc4)c(-c4ccccc4)nc3n2)cc1	171.9*	42.5*	?	0.9
CCC(C(=O)Nc1ncc(C)s1)c1ccccc1 (centres undefined)	1.9	-0.1	i	-0.6
SMILES	ABCG2 inh	ABCB1 inh	HSV replic up	Efa HMGR inh
CC(=O)Nc1nnc(C2=COCCO2)o1	-0.2	0.1	i	10.5*
O=C1CSC(c2cccnc2)N1c1cccc(Cl)c1 (centres undefined)	5.8	0.6	i	12.9*
CCc1nnc(NS(=O)(=O)c2ccc(NC(=O)c3ccccc3)cc2)s1	.	.	i	.
CCCCN(C(=S)Nc1ccc(F)cc1)c1c(N)n(CCC)c(=O)[nH]c1=O	2.1	0.6	i	-12.4
O=C(NCC1OCCCN1S(=O)(=O)c1cc(F)ccc1F)C(=O)NC1CCCCC1 (centres undefined)	-0.1	0.0	i	9.6*
N#CCCCn1c(=O)oc2ccccc21	0.6	0.2	i	14.9*
CCN(CC)S(=O)(=O)c1ccc2oc(C(=O)NC(C)C)c(C)c2c1	93.7*	8.7	i	-0.5
COc1ccc(N2CCN(C(=S)NCc3ccccc3)CC2)cc1	8.2	0.1	i	-2.8
COc1ccc(-c2nc3ccccc3c(=O)o2)cc1OC	0.4	0.3	i	-0.7
CCOC(=O)C1CCN(C(=O)COc2ccc(S(=O)(=O)N3CCCC3)cc2C)CC1	8.4	0.7	i	-0.3
C#CCn1c(-c2cccs2)nc2ccccc21	1.2	0.2	i	14.2*
COc1ccc(/C=N/Nc2nccnc2Cl)c(OC)c1	1.3	0.1	i	18.4*
CCC(=O)n1nc(-c2ccc(Cl)cc2)nc1N	1.1	-0.1	i	-4.5
COCC1CCN(Cc2cn[nH]c2-c2cc(OC)c(OC)c(OC)c2)CC1	14.7	0.7	i	10.7*
COc1ccc(NC(=O)c2ccccc2N(Cc2ccccc2)S(C)(=O)=O)cc1OC	1.4	1.0	i	10.2*
O=C(Nc1ccccc1F)Nc1ccccc1OC(F)F	21.3	0.6	i	-1.9
O=C(c1ccc(F)cc1)C1CCN(C(=S)NCC2CCCO2)CC1 (centres undefined)	1.5	0.3	i	11.6*
O=C(NCC(=O)N(Cc1cccs1)C(C(=O)NC1CCCCC1)c1ccncc1)c1ccco1 (centres undefined)	9.0	0.0	i	10.9*
Cc1ccc(NC(=S)NNC(=O)c2cccc([N+](=O)[O-])c2)cc1Cl	.	.	i	.
COc1ccc(/C=C/C(=O)NCC2COc3ccccc3O2)cc1OC (centres undefined)	0.6	0.2	i	9.5*
CC(=NCCc1c(C)[nH]c2ccc(OCc3ccccc3)cc12)C1=C(O)CC(c2ccccc2)CC1=O (centres undefined)	2.6	1.6	i	12.6*
CC(=O)NC1=NN(C(C)=O)C2(CCCC2)S1	1.7	0.5	i	-8.3
O=C(Cn1nc(-c2ccccc2)ccc1=O)Nc1ccc(N2CCN(C(=O)c3cccs3)CC2)cc1	4.6	2.0	i	-6.7
Cc1c(NS(=O)(=O)c2ccc(S(=O)(=O)c3ccccc3)s2)c(=O)n(-c2ccccc2)n1C	.	.	i	.
O=C(CCN1CCN(c2ccccc2)CC1)Nc1ccc2c(c1)OCO2	12.1	1.2	i	0.7
SMILES	ABCG2 inh	ABCB1 inh	HSV replic up	Efa HMGR inh
Cc1cc(C)nc(NC(=O)Cc2ccc([N+](=O)[O-])cc2)c1	14.3	0.9	i	-5.5
COc1ccc(C)cc1NC(=O)C(Sc1nnnn1C)c1ccccc1 (centres undefined)	1.1	0.5	i	14.6*
O=C(C/C=N/OCc1ccccc1F)c1cnc(-c2ccc(Cl)cc2)s1	1.1	0.4	i	3.9
CCOC(=O)c1c(C)[nH]c(C(=O)C(C)Cl)c1C (centres undefined)	-0.3	-0.4	i	9.8*
CC1(C)CCC23CC[C@]4(C)C(OC2=O)(C3C1)[C@H]1O[C@H]1C1[C@@]2(C)CC[C@@H](O)C(C)(C)C2CC[C@]14C (some centres undefined)	.	.	i	.
O=C(C/C=N/OCc1ccc(F)cc1Cl)c1cnc(-c2ccccc2)s1	0.4	0.2	i	11.1*
Cc1ccsc1CNC1C2CC3CC(C2)CC1C3 (centres undefined)	-0.3	-0.2	i	-2.1
Cc1ncc([N+](=O)[O-])n1CCO	0.1	-0.2	i	-2.1
